GSH fluor: compound fluorescence on glutathione beads, profiling panel, artefact control, biophysical, 488/530 nm, flow cytometry | GSH beads flow cytometry, compound fluorescence 488/530 nm; hits give high values | fluorescence (KMESF) at 10 µM | hit rate 0.25% among 190,000 | AID 1776, 2009; in the data active means fluorescence above about 89;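 further: glutathione beads carrying GST-tagged Bcl family fusion proteins plus one bare bead set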
Pemphigus Ab inh: inhibitors of pemphigus antibody binding to DSG3, primary screen, biochemical, bead-based, flow cytometry, scFv-GFP | AID 588358, 2011 | binding (percent of control), % at 10 µM | hit rate 0.48% among 310,000 | DSG3-coupled beads, scFv-anti-DSG3-GFP binding; hits give low values;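 active means binding more than 3 SD below its plate's average and above zero; inconclusive means below that plate limit but binding exactly zero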;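 further: hits lower antibody fragment binding to DSG3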
Target sequence (P32926 whole entry, looked up, the tested form may be a part): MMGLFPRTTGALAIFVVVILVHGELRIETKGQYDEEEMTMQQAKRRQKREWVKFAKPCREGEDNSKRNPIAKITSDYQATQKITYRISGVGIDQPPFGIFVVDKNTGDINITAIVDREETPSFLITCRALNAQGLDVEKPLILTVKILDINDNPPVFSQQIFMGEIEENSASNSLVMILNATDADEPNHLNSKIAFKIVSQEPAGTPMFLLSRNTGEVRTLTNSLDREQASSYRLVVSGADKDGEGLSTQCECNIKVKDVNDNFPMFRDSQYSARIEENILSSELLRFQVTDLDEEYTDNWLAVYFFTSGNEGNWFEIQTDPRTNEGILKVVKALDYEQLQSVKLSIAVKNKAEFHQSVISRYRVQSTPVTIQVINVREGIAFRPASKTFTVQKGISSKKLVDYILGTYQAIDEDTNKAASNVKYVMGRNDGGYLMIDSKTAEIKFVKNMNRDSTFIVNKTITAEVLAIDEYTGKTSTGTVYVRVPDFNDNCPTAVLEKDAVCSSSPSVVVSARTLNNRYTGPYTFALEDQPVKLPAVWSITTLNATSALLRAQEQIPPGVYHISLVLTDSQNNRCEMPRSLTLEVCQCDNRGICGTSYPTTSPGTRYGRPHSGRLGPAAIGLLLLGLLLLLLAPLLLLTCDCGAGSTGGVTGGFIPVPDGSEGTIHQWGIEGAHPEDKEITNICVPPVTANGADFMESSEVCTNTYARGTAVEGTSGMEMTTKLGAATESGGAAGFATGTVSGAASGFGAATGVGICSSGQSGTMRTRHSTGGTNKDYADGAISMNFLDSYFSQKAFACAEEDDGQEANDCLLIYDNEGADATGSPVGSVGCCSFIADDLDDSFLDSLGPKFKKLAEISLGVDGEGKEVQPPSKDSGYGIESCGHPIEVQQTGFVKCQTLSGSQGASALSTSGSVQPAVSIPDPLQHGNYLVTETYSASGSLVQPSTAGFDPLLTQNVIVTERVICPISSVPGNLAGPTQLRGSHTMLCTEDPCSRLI
Avidin bead fluor: green autofluorescence of compounds with avidin beads – biophysical, 488/530 nm, flow cytometry, artefact control, profiling panel; compound fluorescence 488/530 nm; hits give high values; fluorescence (KMESF) at 10 µM; hit rate 0.38% among 220,000; AID 1775, 2009; in the data active means fluorescence above about 47
Arrestin-AP2 inh: inhibitors of beta-arrestin/AP2 binding, primary screen, biochemical, GPCR trafficking, flow cytometry. beta-arrestin 1 C-terminal peptide binding to AP2 beta2-adaptin appendage (human). FITC-arrestin peptide / GST-AP2 beads; AP2 beta2 appendage carries R879A mutation. inhibition, % at 10 µM. hit rate 0.31% among 340,000. AID 504490, 2011;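 active means inhibition above a set limit, near 3 SD of compounds lacking own fluorescence, cut at about 54% in these data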
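System: GST-AP2 R879A glutathione beads; medium: PBS, Tween 20 0.05%, BSA 0.1%; reagent: fluorescein-tagged arrestin peptide at 50 nM final; schedule: pre-incubation 12 min, peptide binding 1 h, room temperature; detection: flow cytometry, FL1 (488/535 nm); read-out: inhibition as reduced fluorescein signal on beads, percent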
Of the large screens only hits and unclear results are named; the others gave an inactive call. A selection: hits, their analogues and other compounds. The true share with any hit is near 1.1%.

O=S(=O)(Nc1cc(S(=O)(=O)N2CCOCC2)ccc1NCC1CCCO1)c1ccccc1 (stereo not given)	none (no result: GSH fluor, Avidin bead fluor)
Cc1nn(-c2ccccc2)c(C)c1-c1cc(C(=O)N/N=C/c2ccc(O)cc2)[nH]n1	Pemphigus Ab inh 58 (no result: GSH fluor)
O=C(O)CCCCCN1C(=O)/C(=C\c2ccc(-c3ccc(Cl)cc3)o2)SC1=S	none (no result: GSH fluor)
O=C(COC(=O)Cc1n[nH]c(=O)c2ccccc12)Nc1cccc(C(F)(F)F)c1	none
CCc1ccc(OCC(=O)Nc2ccc(N3CCN(C(=O)c4ccccc4)CC3)cc2)cc1	Pemphigus Ab inh 95 (no result: GSH fluor, Avidin bead fluor)
O=C(CN1C(=O)c2ccccc2S1(=O)=O)NCCC1=CCCCC1	GSH fluor 117 (no result: Pemphigus Ab inh)
O=C(N/N=C/c1ccc(O)c(Br)c1)c1cc2c(ccc3ccccc32)o1	Pemphigus Ab inh 77.5 (no result: GSH fluor, Avidin bead fluor)
O=C(CSc1nncn1-c1ccccc1)NC1CCCC1	none (no result: GSH fluor, Avidin bead fluor)
O=C(O)CN1CCCCC1	none
COc1ccc(N2CCN(Cc3oc(CO)cc(=O)c3O)CC2)cc1	GSH fluor 250
CCCCc1cc(=O)oc2cc(C)c(CN3CCCC3)c(O)c12	Pemphigus Ab inh 89
COc1ccc(OC)c(Nc2cc(C)nc3nc(C)nn23)c1	Pemphigus Ab inh 82
C/C(=N\NC(=O)CSc1nc(C)cc(C)n1)c1cccc([N+](=O)[O-])c1	Pemphigus Ab inh 66
COc1ccc(OC)c(C(=O)CSc2nc3ccccc3n2CC(=O)NC(C)(C)C)c1	GSH fluor 270
O=C(CSc1nc2ccccc2o1)N1CCOCC1	none (no result: GSH fluor, Avidin bead fluor)
O=C(CN1C(=O)/C(=C2/SC(=S)N(CCS(=O)(=O)O)C2=O)c2ccccc21)Nc1cccc(C(F)(F)F)c1	Pemphigus Ab inh 82 (no result: GSH fluor, Avidin bead fluor)
CC(C)c1ccc(COc2ccc(C(=O)N3CCOCC3)cc2)cc1	none
CN1C/C(=C/c2ccccc2[N+](=O)[O-])C(=O)/C(=C\c2ccccc2[N+](=O)[O-])C1	none (no result: GSH fluor, Avidin bead fluor)
CCOc1cc(S(=O)(=O)NCC2CCCO2)ccc1F (stereo not given)	none (no result: GSH fluor, Avidin bead fluor)
CN(C)S(=O)(=O)n1cc(/C=C(\NC(=O)c2ccccc2F)C(=O)NCCCn2ccnc2)c2ccccc21	none (no result: GSH fluor, Pemphigus Ab inh, Avidin bead fluor)
COC(=O)[C@H]1C[C@@]2(O)CN(S(=O)(=O)c3ccc(C)cc3)C[C@@]2(OC(=O)Nc2cccs2)C[C@H]1C(=O)OC	none (no result: GSH fluor, Avidin bead fluor, Arrestin-AP2 inh)
Cc1noc(C)c1CSc1nnc2sc3ccccc3n12	none
CC1CCCC(NC(=O)COC(=O)CCC2CCCC2)C1C (stereo not given)	Pemphigus Ab inh 45.1
O=C(NCC(=O)N1CCN(S(=O)(=O)/C=C/c2ccccc2)CC1)c1ccc(Cl)cc1	Pemphigus Ab inh 72.7 (no result: GSH fluor)
COc1ccc(CCN(C)C(=O)c2cc(-c3ccccc3)nc3ccccc23)cc1OC	none (no result: GSH fluor, Pemphigus Ab inh, Avidin bead fluor)
Cc1ccc(S(=O)(=O)N(C)Cc2nc(-c3ccncc3)no2)cc1	Avidin bead fluor 50
CCc1ccc(-c2cn(C3CCCCC3)c(=S)[nH]2)cc1	none
O=C(NCc1cn2ccccc2n1)C1CCC(=O)N(Cc2ccccc2F)C1 (stereo not given)	none (no result: GSH fluor, Pemphigus Ab inh, Avidin bead fluor)
CCn1cc(C(=O)Nc2ccc(Cl)cc2Cl)cn1	none (no result: GSH fluor, Avidin bead fluor)
O=C(N/N=C/c1cc(Br)c(O)c(Br)c1)c1cc2c(ccc3ccccc32)o1	none (no result: GSH fluor, Pemphigus Ab inh, Avidin bead fluor)
O=C(Cc1ccccc1)Nc1ccc(NC(=O)c2cccs2)cc1Cl	Pemphigus Ab inh 72
CC(C)(C)NC(=O)CN(CC1CCCO1)C(=O)CNS(=O)(=O)c1ccc(F)cc1 (stereo not given)	none (no result: GSH fluor, Avidin bead fluor)
c1ccc(CSc2nnc3c(n2)OC(c2ccco2)Nc2ccccc2-3)cc1 (stereo not given)	Pemphigus Ab inh 61
Cc1cc(-c2csc(N)n2)c(C)n1Cc1ccco1	Pemphigus Ab inh 71
Nc1nc(N2CCN(Cc3ccccc3)CC2)n[nH]1	Pemphigus Ab inh 79
O=C1c2ccccc2-c2onc3ccc(NCc4ccco4)c1c23	Pemphigus Ab inh 57.7
CCCn1c(SC(C)C(=O)NC2CCCC(C)C2C)n[nH]c1=O (stereo not given)	Pemphigus Ab inh 79 (no result: GSH fluor, Avidin bead fluor, Arrestin-AP2 inh)
Cc1ccc(-c2c(C(=O)N/N=C/c3ccco3)nnn2-c2nonc2N)cc1	none (no result: GSH fluor, Avidin bead fluor)
CCN(CC)N=Nc1ccc(S(=O)(=O)Nc2c(C)n(C)n(-c3ccccc3)c2=O)cc1	none (no result: GSH fluor, Avidin bead fluor)
O=C(COC(=O)C1=NNC(=O)CC1)NCCc1ccccc1	none (no result: GSH fluor, Avidin bead fluor)
Cc1cc(=O)oc(C)c1C(=O)OCC(=O)c1ccc(Cl)c(Cl)c1	Pemphigus Ab inh 82
COc1cc2cc(CN(C(=O)NC3CCCCC3)C3CCCC3)c(=O)[nH]c2cc1OC	none
CCN1/C(=C/c2ccc3cc(C)ccc3[n+]2CC)Sc2cc(C)ccc21	none
Cc1onc(-c2c(F)cccc2Cl)c1C(=O)OCc1nnc(-c2ccccc2)o1	none (no result: GSH fluor, Avidin bead fluor)
COCC1CCCCN1Cc1cn(-c2ccccc2)nc1-c1ccc2c(c1)OCO2 (stereo not given)	Avidin bead fluor 69
O=C(Nc1cc(Cl)ccc1Cl)c1ccc(OC(=O)c2ccco2)cc1	Pemphigus Ab inh 65
Cc1nn(C)c(C)c1C1Nc2ccccc2C(=O)N1O (stereo not given)	none (no result: Pemphigus Ab inh)
O=C(CSc1nnc(-c2ccncc2)n1-c1ccc(Cl)cc1)N1CCOCC1	Avidin bead fluor 77
CCOC(=O)C1CCN(C(=O)c2cccnc2Oc2ccccc2)CC1	none (no result: GSH fluor)
Cc1ccc(C(=O)OC(C)C(=O)Nc2ccc(Cl)cn2)s1 (stereo not given)	none (no result: GSH fluor, Pemphigus Ab inh, Avidin bead fluor)
Cc1cc2c(=O)n(CC(=O)N3CCN(c4ccc(F)cc4)CC3)cnc2s1	none
COCCNC(=O)CSc1ncnc2sc(-c3ccccc3)cc12	Pemphigus Ab inh 103
CCOC(=O)c1c(-c2ccccc2)c[nH]c1C	Pemphigus Ab inh 70 (no result: GSH fluor, Avidin bead fluor)
O=C(CCNC(=O)N1CCn2c1nc1ccccc12)NCc1ccc(F)cc1	none (no result: GSH fluor, Avidin bead fluor)
CC(=O)Nc1cc2c(=O)n(Cc3ccccc3)c(C)nc2cc1N1CCOCC1	Avidin bead fluor 52 (no result: Pemphigus Ab inh)
c1coc(CNC2CCCCCCC2)c1	Avidin bead fluor 84 (no result: Pemphigus Ab inh)
Cc1ccccc1N1CCN(S(=O)(=O)c2ccccc2)CC1	GSH fluor 98
O=C(NCCc1ccco1)C(=O)NCC1OCCCN1S(=O)(=O)c1ccc(Cl)cc1 (stereo not given)	none (no result: GSH fluor, Pemphigus Ab inh, Avidin bead fluor)
CCn1c(=O)c(C(=O)CN2CCN(S(=O)(=O)c3cc(C)ccc3C)CC2)c(N)n(Cc2ccccc2)c1=O	Pemphigus Ab inh 88
COC(=O)CNC(=O)COC(=O)c1cc(Cl)cc(Cl)c1N	none
CN(CCCC(=O)Nc1ccc(Br)cc1F)S(=O)(=O)c1ccccc1	none (no result: GSH fluor, Avidin bead fluor)
Nc1ccc(CSc2ccccc2)cc1	none (no result: GSH fluor, Avidin bead fluor)
CC(=O)c1ccc(NC(=O)c2ccc(C)c(Br)c2)cc1	none
O=C(O)C1Nc2c(Cl)cc(Cl)cc2C2C=CCC12 (stereo not given)	none (no result: GSH fluor, Avidin bead fluor)
CC(C)Nc1c(N)c(=O)oc2ccccc12	GSH fluor 253
